Assay outcomes: PubChem BioAssay, several laboratories
Compounds with a hit are over-represented: about 4.8% of the library has one in this group of screens.
NLRP3 yeast inh = blocks the NALP3 inflammasome reconstituted in yeast | Yeast reconstituted NLRP3/ASC/caspase-1, beta-gal luminescence, 24 h | inhibition, % at 10 µM | 330,000 compounds, 0.39% hits;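 active means inhibition of 50% or more; inactive means inhibition below 50%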
ALR H2O2 inh = inhibitors of human sulfhydryl oxidase ALR; AID 485317; P55789; 290,000 compounds, 3.8% hits; inhibition, % (concentration not given with the values); purified ALR, DTT oxidation, H2O2 HRP-luminol luminescence;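 active means mean replicate inhibition above about 79%, with every replicate also reaching it, limit read from the data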
Target sequence (P55789 whole entry, looked up): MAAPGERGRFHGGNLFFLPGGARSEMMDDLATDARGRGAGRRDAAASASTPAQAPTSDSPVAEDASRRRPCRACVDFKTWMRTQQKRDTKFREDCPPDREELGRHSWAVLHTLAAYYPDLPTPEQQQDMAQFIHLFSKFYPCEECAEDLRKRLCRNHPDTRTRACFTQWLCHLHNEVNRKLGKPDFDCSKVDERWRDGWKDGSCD
ATG4B inhibitor = blocks human ATG4B protease cleavage of LC3 substrate. Q9Y4P1. ATG4B cleavage of LC3-PLA2, NBD-HPC fluorescence, 1 h. inhibition, % at 8.33 µM. 340,000 compounds, 0.51% hits. AID 504462; in the data active means inhibition above about 40%
Target sequence (Q9Y4P1 whole entry, looked up): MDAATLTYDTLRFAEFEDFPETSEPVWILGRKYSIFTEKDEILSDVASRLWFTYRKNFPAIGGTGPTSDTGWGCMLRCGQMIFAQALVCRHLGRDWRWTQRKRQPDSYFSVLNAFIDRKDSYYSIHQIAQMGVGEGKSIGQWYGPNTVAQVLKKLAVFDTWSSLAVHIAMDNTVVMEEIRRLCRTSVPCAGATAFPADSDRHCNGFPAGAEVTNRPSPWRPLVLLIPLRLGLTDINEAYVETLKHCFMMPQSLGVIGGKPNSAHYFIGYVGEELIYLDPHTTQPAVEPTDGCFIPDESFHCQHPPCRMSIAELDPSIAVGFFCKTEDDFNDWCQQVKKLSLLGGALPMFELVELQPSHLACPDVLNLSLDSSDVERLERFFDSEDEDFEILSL
Calb FLC = C. albicans growth modulation with fluconazole; 300,000 compounds, 0.57% hits; growth inhibition, % (concentration not given with the values); C. albicans CaCi-2 + fluconazole, Alamar Blue growth, 48 h; AID 1979;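 active means growth inhibition above about 58% in most replicates, limit read from the data, passing the limit was not always enough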;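 further: all wells also contain fluconazole at 8 µg/ml as a sub-toxic cotreatment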
UCH37 DUB inh = inhibitors of human deubiquitinating enzyme UCH37; Q9Y5K5; purified proteasome/UCH37, Ub-AMC cleavage fluorescence; inhibition, % (no concentration beside the values); 330,000 compounds, 0.33% hits;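 active means mean inhibition over replicate wells above about 20%, limit read from the data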
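assay system = human UCH37 enzyme supplied as purified proteasome complex | amount = proteasome at 0.15 nM in the dispensed enzyme solution | schedule = 30 min compound-proteasome preincubation then 25 min substrate reaction, room temperature | measured by = fluorescence, ex 355 nm, em 460 nm | benchmarks = no-proteasome wells (full inhibition) and compound-free wells (no inhibition)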
NALP1 inh = inhibitors of NALP1 inflammasome in yeast; S. cerevisiae NALP1/ASC/caspase-1 growth, X-gal OD620, 72 h; inhibition, % at 10 µM; 280,000 compounds, 0.61% hits; AID 2071; in the data active means inhibition mostly above about 24%, no sharp cut-off; inactive means mostly below about 32%
A number is an active result; - = inactive; ? = inconclusive; . = no result given.

SMILES	NLRP3 yeast inh	ALR H2O2 inh	ATG4B inhibitor	Calb FLC	UCH37 DUB inh	NALP1 inh
CCOc1cc(C=NNC(=O)C2CCCC2)ccc1O	.	.	.	.	-	.
O=C(O)COc1ccccc1C=NNC(=O)CSc1nnc(SCc2ccccc2)s1	.	.	.	.	-	.
Oc1ccc(/C=N/n2c(-c3ccco3)csc2=Nc2cccnc2)c(O)c1	-	-	-	?	.	-
Cc1ccc2nc(C)cc(N/N=C/c3ccccc3O)c2c1	-	99	-	-	.	-
CCc1cccc(C)c1NC(=S)NCc1ccc2c(c1)cc(C)n2C	-	-	-	124	-	-
CCOc1cccc(=O)c2c(C)n(-c3ccc(C(=O)O)cc3)c(C)c12	-	96.2	-	-	-	-
N#CC(=NNc1ccc(S(=O)(=O)N2CCCCC2)cc1)C(N)=S	.	.	.	.	-	.
CC(=NNC(=O)c1cc(C(C)(C)C)[nH]n1)C12CC3CC(CC(C3)C1)C2	.	.	.	.	-	.
COc1ccccc1/C=C1\C(=O)Nc2ccccc21	-	-	-	-	-	-
CCc1nnc(NC(=O)CSc2nccn2-c2ccccc2)s1	-	-	-	-	-	-
Cc1ccc(N/C=C(/C#N)c2ccsc2)cc1	-	98	-	-	-	-
NC(=O)NC(=O)C(Nc1ccc(N2CCCCC2)cc1)c1ccccc1 (centres undefined)	-	99	-	-	-	-
CCOC(=O)c1ccccc1NC(=O)COc1ccccc1	-	97	-	-	-	-
C=CCN1C(=O)C(CC(=O)O)S/C1=N/N=C/c1ccc(N(CC)CC)cc1 (centres undefined)	-	99.1	-	.	.	.
CC(C)(C)c1cc(C(=O)NN=Cc2ccccc2O)n(-c2ccccc2)n1	.	.	.	.	-	.
O=C(O)CN=C1CC(c2ccccc2)CC(=O)/C1=C(\O)CCCN1C(=O)c2ccccc2C1=O (centres undefined)	.	.	.	.	-	.
CCOc1ccccc1NC(=O)CSc1nnc(Cc2ccc(OC)cc2)c(=O)n1N	-	-	-	-	-	.
CC/C(=N\O)c1ccc(O)c(OC)c1	-	99	-	-	.	-
COc1cc(OC)c2ccc(=O)oc2c1C(CCN1CCCC(C)C1)c1ccc2c(c1)OCO2 (centres undefined)	-	-	-	-	-	-
O=C(c1cnn(C(=O)c2cccc(S(=O)(=O)N3CCOCC3)c2)c1)c1ccccc1O	-	90	-	-	-	-
Cc1c(O)cc2n(c1=O)-c1ccc(Cl)cc1C2(C)C	-	-	-	109.0	-	-
CC(C)Cn1c(-c2csc3ccccc23)n[nH]c1=S	-	95	-	-	-	-
Cc1cccc(N2CCN(C(=O)c3ccc(CS(=O)(=O)c4ccccc4C)o3)CC2C)c1 (centres undefined)	-	95	-	-	-	-
Cc1nnc2sc(SCC(=O)Nc3nccs3)nn2c1=O	-	99	-	-	.	-
COc1ccccc1N1CCN(C(=O)CCNS(=O)(=O)c2cc(Br)cnc2N)CC1	-	99	-	-	-	-
SMILES	NLRP3 yeast inh	ALR H2O2 inh	ATG4B inhibitor	Calb FLC	UCH37 DUB inh	NALP1 inh
COC(=O)c1ccc(CSc2nnc(CNC(=O)c3ccccc3F)o2)o1	-	97	-	-	-	-
COc1cc(C=NNC(=O)c2cc(C)oc2C)cc(OC)c1OC	.	.	.	.	-	.
COc1ccc(OC)c(/C=N/N(C)c2ccccc2)c1	-	98.9	-	-	.	-
NC(=O)C1CCN(c2nc(-c3ccc4occc(=O)c4c3)cs2)CC1	-	98.8	-	.	-	.
CCCOC(=O)c1ccc(NC(=O)CSC2=Nc3ccccc3C3CC=NN23)cc1 (centres undefined)	-	97	-	-	-	-
Cc1csc(SCC(=O)Nc2nccs2)n1	-	-	-	-	-	.
Cc1cccc(-n2c(C)n[nH]c2=S)c1	-	-	-	-	-	-
Cc1ccccc1NCC(=O)NN=C/C(Br)=C/c1ccccc1	.	.	.	.	-	.
COc1ccc2[nH]c(C)c(-c3csc(N)n3)c2c1	-	98.7	-	-	-	-
COc1ccc(C(=O)NC(=S)NNC(=O)c2cnccn2)cc1OC	-	97.5	-	-	-	-
COCC(C)NC(=O)CCS(=O)(=O)c1nc(-c2ccc(OC)cc2)cc(C(F)(F)F)n1 (centres undefined)	-	97	-	-	-	-
Cc1noc(NS(=O)(=O)c2ccc(NC(=O)CSc3nc4c(cc3C#N)CCC4)cc2)c1C	-	98	-	-	-	-
Cc1ccc(NC(=O)C2CCCN2C(=O)OCc2ccccc2)c(O)c1 (centres undefined)	-	86	-	-	-	-
O=C(CN1CCc2ccccc2C1)Nc1ccc(F)cc1	-	-	-	-	-	-
O=C(Nc1c(F)cc(F)cc1Br)c1cc(-c2ccc(O)cc2)on1	-	98.6	-	-	-	-
Cc1nc2ccccc2c(=O)n1/N=C/c1ccccc1O	-	-	-	-	.	-
Cc1cccc(NC2=C(NCCO)C(=O)c3ccccc3C2=O)c1	-	98.9	-	-	-	-
CCOc1ccc(-n2c(N)c(C(=O)NCc3cccnc3)sc2=S)cc1	-	-	-	-	-	-
Nc1cc(C(=O)O)ccc1Nc1ccc(F)c(F)c1	-	96.8	-	.	-	-
CC(=NNC(=O)c1cccc(S(=O)(=O)Nc2cccc(Cl)c2)c1)c1cccs1	.	.	.	.	-	.
COc1cc(/C=C(\C#N)C(=O)Nc2cccc(C(=O)O)c2)ccc1OCc1ccc(F)cc1	-	-	-	-	-	-
CCN(CC)c1ccc(/C=N/N2CCOCC2)cc1	-	99	-	-	.	-
COc1ccc(-c2[nH]c(-c3ccc(C)cc3)nc2SCC(=O)Nc2nccs2)cc1	-	94	-	-	-	-
O=C1NC(=O)/C(=C/c2ccc(O)cc2)S1	-	99.0	-	-	-	-
Cc1cc(Cl)ccc1OCC(=O)NN=C1CC2C=CCC12 (centres undefined)	.	.	.	.	-	.
SMILES	NLRP3 yeast inh	ALR H2O2 inh	ATG4B inhibitor	Calb FLC	UCH37 DUB inh	NALP1 inh
COc1ccc(C=NOCc2nc3c4c(ncn3n2)Oc2ccc3ccccc3c2C4c2ccccc2)cc1 (centres undefined)	.	.	.	.	-	.
NC(Cc1nc2ccccc2s1)=NO	.	.	.	.	-	.
O=C(CSc1c2c(nc3cc(Cl)ccc13)CCCC2)NCCCN1CCOCC1	-	97.1	-	-	-	-
CC(=O)N1CC[n+]2c(-c3ccc(Cl)cc3)csc21	-	99	-	-	-	-
O=C(COc1ccc(Cl)cc1)NC1CCSC1=O (centres undefined)	-	-	-	102	-	-
CCCCCc1cc(=O)oc2c(C(CCN3CCCC3)c3ccc(N(C)C)cc3)c(OC)cc(OC)c12 (centres undefined)	-	.	-	-	-	-
COc1cc(CNc2ncc(-c3ccc(Br)cc3)n2C)cc(OC)c1OC	-	91	-	-	-	-
CCNC(=O)NC(=O)CSc1ccc2ccccc2c1	-	98	-	-	-	-
Fc1ccc(N/N=C/c2cccnc2)c(F)c1	-	-	-	112.0	.	-
